≈ marks a conversion by molar mass, not a printed value.
What was measured:
Staphylococcus aureus [1] = assay: Antibacterial activity against methicillin-resistant Staphylococcus aureus 08-52 after 18 to 24 hrs by agar dilution method; assay type: functional
How it was run: (§1)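 Agar dilution MIC per NCCLS recommendations. MIC is the lowest concentration giving no visible bacterial growth after incubation at 35 °C for 18–24 h.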

Pseudomonas aeruginosa = assay: Antibacterial activity against Pseudomonas aeruginosa 17 after 18 to 24 hrs by agar dilution method; assay type: functional
How it was run: (§2)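 Agar dilution done to NCCLS recommendations. Plates incubated 18–24 h at 35 °C. MIC taken as the lowest concentration of compound that gave no visible bacterial growth.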

Shigella sonnei = assay: Antibacterial activity against Shigella sonnei 51592 after 18 to 24 hrs by agar dilution method; assay type: functional; how it was run: as §2
Enterobacter cloacae = assay: Antibacterial activity against Enterobacter cloacae 45301 after 18 to 24 hrs by agar dilution method; assay type: functional; how it was run: as §2
Klebsiella pneumoniae = assay: Antibacterial activity against Klebsiella pneumoniae 7 after 18 to 24 hrs by agar dilution method; assay type: functional; how it was run: as §2
[2] = test system: Staphylococcus epidermidis; assay: Antibacterial activity against methicillin-resistant Staphylococcus epidermidis 08-18 after 18 to 24 hrs by agar dilution method; assay type: functional; how it was run: as §1
Escherichia coli = assay: Antibacterial activity against Escherichia coli 26 after 18 to 24 hrs by agar dilution method; assay type: functional; how it was run: as §2
[3] = test system: Staphylococcus epidermidis; assay: Antibacterial activity against Staphylococcus epidermidis ATCC 12228 after 18 to 24 hrs by agar dilution method; assay type: functional; how it was run: as §2
[4] = Cytotoxicity against african green monkey Vero cells after 48 hrs by CPE assay; assay type: cell-based; conditions: chlorocebus sabaeus
Staphylococcus aureus [5] = assay: Antibacterial activity against Staphylococcus aureus ATCC 29213 after 18 to 24 hrs by agar dilution method; assay type: functional; how it was run: as §2
Enterococcus faecalis = assay: Antibacterial activity against Enterococcus faecalis ATCC 29212 after 18 to 24 hrs by agar dilution method; assay type: functional; how it was run: as §2
Streptococcus pneumoniae = assay: Antibacterial activity against Streptococcus pneumoniae ATCC 49619 after 18 to 24 hrs by agar dilution method; assay type: functional; how it was run: as §2
Streptococcus pyogenes = assay: Antibacterial activity against Streptococcus pyogenes 06-1 after 18 to 24 hrs by agar dilution method; assay type: functional; how it was run: as §2

SMILES | MIC (Staphylococcus aureus [1]) | MIC (Pseudomonas aeruginosa) | MIC (Shigella sonnei) | MIC (Enterobacter cloacae) | MIC (Klebsiella pneumoniae) | MIC [2] | MIC (Escherichia coli) | MIC [3] | CC50 at 48 h [4] | MIC (Staphylococcus aureus [5]) | MIC (Enterococcus faecalis) | MIC (Streptococcus pneumoniae) | MIC (Streptococcus pyogenes)
CO/N=C1/CCN(c2nc3c(cc2F)c(=O)c(C(=O)O)cn3C2CC2)CC1(C)CN (configuration not stated) | 8 µg/mL (≈ 19.2 µM) | 8 µg/mL (≈ 19.2 µM) | 1 µg/mL (≈ 2.4 µM) | 4 µg/mL (≈ 9.58 µM) | 0.5 µg/mL (≈ 1.2 µM) | 0.25 µg/mL (≈ 0.599 µM) | 0.5 µg/mL (≈ 1.2 µM) | 1 µg/mL (≈ 2.4 µM) | 177 µg/mL (≈ 423 µM) | 0.5 µg/mL (≈ 1.2 µM) | 32 µg/mL (≈ 76.7 µM) | 32 µg/mL (≈ 76.7 µM) | 8 µg/mL (≈ 19.2 µM)
CCO/N=C1/CCN(c2nc3c(cc2F)c(=O)c(C(=O)O)cn3C2CC2)CC1(C)CN (configuration not stated) | 8 µg/mL (≈ 18.5 µM) | 16 µg/mL (≈ 37.1 µM) | 1 µg/mL (≈ 2.32 µM) | 8 µg/mL (≈ 18.5 µM) | 1 µg/mL (≈ 2.32 µM) | 0.25 µg/mL (≈ 0.579 µM) | 1 µg/mL (≈ 2.32 µM) | 0.5 µg/mL (≈ 1.16 µM) | 44.2 µg/mL (≈ 102 µM) | 0.25 µg/mL (≈ 0.579 µM) | 4 µg/mL (≈ 9.27 µM) | 4 µg/mL (≈ 9.27 µM) | 16 µg/mL (≈ 37.1 µM)
CO/N=C1/CCN(c2nc3c(cc2F)c(=O)c(C(=O)O)cn3-c2ccc(F)cc2F)CC1(C)CN (configuration not stated) | 128 µg/mL (≈ 262 µM) | 32 µg/mL (≈ 65.4 µM) | 8 µg/mL (≈ 16.3 µM) | 32 µg/mL (≈ 65.4 µM) | 128 µg/mL (≈ 262 µM) | 2 µg/mL (≈ 4.09 µM) | 8 µg/mL (≈ 16.3 µM) | 2 µg/mL (≈ 4.09 µM) | 88.4 µg/mL (≈ 181 µM) | 1 µg/mL (≈ 2.04 µM) | > 128 µg/mL | 64 µg/mL (≈ 131 µM) | 64 µg/mL (≈ 131 µM)
CCO/N=C1/CCN(c2nc3c(cc2F)c(=O)c(C(=O)O)cn3-c2ccc(F)cc2F)CC1(C)CN (configuration not stated) | 128 µg/mL (≈ 254 µM) | 128 µg/mL (≈ 254 µM) | 16 µg/mL (≈ 31.8 µM) | 32 µg/mL (≈ 63.6 µM) | 64 µg/mL (≈ 127 µM) | 2 µg/mL (≈ 3.97 µM) | 8 µg/mL (≈ 15.9 µM) | 4 µg/mL (≈ 7.94 µM) | 78.8 µg/mL (≈ 156 µM) | 2 µg/mL (≈ 3.97 µM) | > 128 µg/mL | 128 µg/mL (≈ 254 µM) | 64 µg/mL (≈ 127 µM)
CO/N=C1/CCN(c2c(F)cc3c(=O)c(C(=O)O)cn(C4CC4)c3c2F)CC1(C)CN (configuration not stated) | 16 µg/mL (≈ 36.8 µM) | 16 µg/mL (≈ 36.8 µM) | 1 µg/mL (≈ 2.3 µM) | 4 µg/mL (≈ 9.21 µM) | 64 µg/mL (≈ 147 µM) | 0.25 µg/mL (≈ 0.575 µM) | 0.5 µg/mL (≈ 1.15 µM) | 0.25 µg/mL (≈ 0.575 µM) | 88.4 µg/mL (≈ 203 µM) | 0.25 µg/mL (≈ 0.575 µM) | 64 µg/mL (≈ 147 µM) | 32 µg/mL (≈ 73.7 µM) | 32 µg/mL (≈ 73.7 µM)
CCO/N=C1/CCN(c2c(F)cc3c(=O)c(C(=O)O)cn(C4CC4)c3c2F)CC1(C)CN (configuration not stated) | 8 µg/mL (≈ 17.8 µM) | 16 µg/mL (≈ 35.7 µM) | 2 µg/mL (≈ 4.46 µM) | 16 µg/mL (≈ 35.7 µM) | 2 µg/mL (≈ 4.46 µM) | 0.25 µg/mL (≈ 0.557 µM) | 2 µg/mL (≈ 4.46 µM) | 0.25 µg/mL (≈ 0.557 µM) | 62.5 µg/mL (≈ 139 µM) | 0.125 µg/mL (≈ 0.279 µM) | 2 µg/mL (≈ 4.46 µM) | 8 µg/mL (≈ 17.8 µM) | 16 µg/mL (≈ 35.7 µM)
CCn1cc(C(=O)O)c(=O)c2cc(F)c(N3CC/C(=N/OC)C(C)(CN)C3)c(F)c21 (configuration not stated) | 32 µg/mL (≈ 75.8 µM) | 64 µg/mL (≈ 152 µM) | 8 µg/mL (≈ 18.9 µM) | 32 µg/mL (≈ 75.8 µM) | 64 µg/mL (≈ 152 µM) | 2 µg/mL (≈ 4.73 µM) | 8 µg/mL (≈ 18.9 µM) | 2 µg/mL (≈ 4.73 µM) | 315 µg/mL (≈ 746 µM) | 1 µg/mL (≈ 2.37 µM) | 128 µg/mL (≈ 303 µM) | 128 µg/mL (≈ 303 µM) | 64 µg/mL (≈ 152 µM)
CCO/N=C1/CCN(c2c(F)cc3c(=O)c(C(=O)O)cn(CC)c3c2F)CC1(C)CN (configuration not stated) | 16 µg/mL (≈ 36.7 µM) | 128 µg/mL (≈ 293 µM) | 32 µg/mL (≈ 73.3 µM) | 128 µg/mL (≈ 293 µM) | 16 µg/mL (≈ 36.7 µM) | 2 µg/mL (≈ 4.58 µM) | 16 µg/mL (≈ 36.7 µM) | 4 µg/mL (≈ 9.16 µM) | 78.8 µg/mL (≈ 180 µM) | 2 µg/mL (≈ 4.58 µM) | 128 µg/mL (≈ 293 µM) | 64 µg/mL (≈ 147 µM) | 64 µg/mL (≈ 147 µM)
CO/N=C1/CCN(c2c(F)cc3c(=O)c(C(=O)O)cn(CCF)c3c2F)CC1(C)CN (configuration not stated) | 64 µg/mL (≈ 145 µM) | 64 µg/mL (≈ 145 µM) | 16 µg/mL (≈ 36.3 µM) | 64 µg/mL (≈ 145 µM) |  | 2 µg/mL (≈ 4.54 µM) | 8 µg/mL (≈ 18.2 µM) | 4 µg/mL (≈ 9.08 µM) | 315 µg/mL (≈ 715 µM) | 2 µg/mL (≈ 4.54 µM) | > 128 µg/mL | 128 µg/mL (≈ 291 µM) | 128 µg/mL (≈ 291 µM)
CCO/N=C1/CCN(c2c(F)cc3c(=O)c(C(=O)O)cn(CCF)c3c2F)CC1(C)CN (configuration not stated) | 64 µg/mL (≈ 141 µM) | 128 µg/mL (≈ 282 µM) | 64 µg/mL (≈ 141 µM) | 64 µg/mL (≈ 141 µM) | 64 µg/mL (≈ 141 µM) | 4 µg/mL (≈ 8.8 µM) | 16 µg/mL (≈ 35.2 µM) | 4 µg/mL (≈ 8.8 µM) | 157 µg/mL (≈ 347 µM) | 2 µg/mL (≈ 4.4 µM) | 128 µg/mL (≈ 282 µM) | 128 µg/mL (≈ 282 µM) | 128 µg/mL (≈ 282 µM)
CO/N=C1/CCN(c2c(F)cc3c(=O)c(C(=O)O)cn4c3c2OC[C@@H]4C)CC1(C)CN (some centres not stated) | 64 µg/mL (≈ 148 µM) | 32 µg/mL (≈ 74 µM) | 8 µg/mL (≈ 18.5 µM) | 16 µg/mL (≈ 37 µM) | 128 µg/mL (≈ 296 µM) | 1 µg/mL (≈ 2.31 µM) | 4 µg/mL (≈ 9.25 µM) | 2 µg/mL (≈ 4.62 µM) | 177 µg/mL (≈ 409 µM) | 1 µg/mL (≈ 2.31 µM) | 128 µg/mL (≈ 296 µM) | 128 µg/mL (≈ 296 µM) | 64 µg/mL (≈ 148 µM)
C[C@H]1COc2c(N3CCN(C)CC3)c(F)cc3c(=O)c(C(=O)O)cn1c23.C[C@H]1COc2c(N3CCN(C)CC3)c(F)cc3c(=O)c(C(=O)O)cn1c23.O [LEVOFLOXACIN] | 16 µg/mL | 0.25 µg/mL | 1 µg/mL | 0.125 µg/mL |  | 0.125 µg/mL |  | 0.25 µg/mL | > 1000 µg/mL | 0.125 µg/mL | 0.5 µg/mL |  | 16 µg/mL

Source: ChEMBL document CHEMBL1221265, “Synthesis and in vitro antibacterial activity of novel fluoroquinolone derivatives containing substituted piperidines” (Bioorg Med Chem Lett, 2010)
